In the library only some 2.2% were active in any assay of this set; here they are far more common.
PLK1 PBD inh = inhibitors of human Plk1 polo box domain binding. P53350. Plk1 PBD phosphopeptide binding, fluorescence polarization. inhibition, %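 (tested at about 20 µM)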. hit rate 0.13% among 97,000; in the data active means inhibition above about 34%, passing the limit was not always enough
PLK1 kinase inh = inhibitors of human PLK1 kinase | recombinant PLK1 kinase, TR-FRET peptide phosphorylation | inhibition, % at 10 µM | AID 619 | P53350 | hit rate 0.53% among 97,000;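 active means inhibition of 50% or more in the single-concentration screen; inactive means inhibition below 50%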;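 further: 0% = DMSO max control and 100% = H-89 dihydrochloride min control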
cytoskel mod = alters cytoskeleton assembly in HUVEC cells. HUVEC TNFa F-actin phalloidin imaging, high content. inhibition, % at 2 µM. hit rate 0.18% among 91,000. AID 836;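 active means inhibition above the batch mean plus 3 SD and confirmed as a hit by visual image inspection, cut at about 30% in these data, passing the limit was not always enough; inconclusive means above the inhibition threshold but rejected on visual inspection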
Rev-RRE block = inhibitors of HIV-1 Rev-RRE RNA interaction | P05866 | Rev peptide-RRE RNA binding, FRET | inhibition, % at 8 µM | hit rate 0.79% among 97,000 | AID 704;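 active means inhibition above the screen-wide mean plus 3 SD, cut at about 35% in these data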;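 further: 0% = median DMSO wells and 100% = median Neomycin B control wells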
Target sequence (P05866 whole entry, looked up): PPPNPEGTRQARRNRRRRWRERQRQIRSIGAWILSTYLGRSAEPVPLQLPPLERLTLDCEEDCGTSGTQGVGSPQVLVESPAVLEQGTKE
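Probe or stimulus: fluorescein-Rev peptide as binding partner; assay system: Cy5-tagged RRE RNA duplex with fluorescein-tagged Rev peptide; timing: 5 min compound–RNA preincubation, then 15 min with peptide, 25 °C; medium: HEPES pH 7.5 buffer with KCl, MgCl2, NaCl and EDTA; signal: fluorescein-to-Cy5 FRET, 480 nm excitation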
E-sel TNF inh = TNF alpha driven E-selectin expression inhibition; inhibition, % at 2 µM; hit rate 0.71% among 120,000; AID 1246; HUVEC TNFa-induced E-selectin immunofluorescence, high content;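 active means inhibition above the batch mean plus 3 SD, and confirmed as a hit on visual image review, cut at about 43% in these data; inconclusive means passes the inhibition cutoff but fails visual image review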;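 further: 0% = TNF-stimulated DMSO wells and 100% = unstimulated control wells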
FAK inh = FAK (human) kinase inhibition | biochemical FAK kinase activity assay | Q05397 | inhibition, %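 (tested at 7 µM)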 | hit rate 0.84% among 97,000 | AID 727;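 further: 0% = DMSO and 100% = reference compound high control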
FAK inh conf = FAK (human) inhibition confirmed | shares compounds with FAK inh | FAK kinase biochemical inhibition assay | inhibition, % at 7 µM | hit rate 28% among 750
* = called active by the depositor; ? = inconclusive; · = no result shown. Unless noted, no stated cut-off is given here; in the data, active means inhibition above about 19%; inactive means the rest.

SMILES	PLK1 PBD inh	PLK1 kinase inh	cytoskel mod	Rev-RRE block	E-sel TNF inh	FAK inh	FAK inh conf
COc1ccc(S(=O)(=O)Nc2ccc(F)c(Cl)c2)cc1OC	·	·	·	·	-7	·	·
O=C(Nc1cc(Oc2ccccc2)cc([N+](=O)[O-])c1)C12CC3CC(C1)CC(n1cnc(Cl)n1)(C3)C2	12	-4	-30	4	33	1	·
O=C(NNC(=O)c1cc2cc3ccccc3nc2s1)c1cccc(C(F)(F)F)c1	3	-8	11	1	-5	25*	9
Cc1ccc(NC(=O)c2ccccc2)cc1	10	-6	18	2	14	0	·
O=C1Nc2ccccc2S/C1=C/Nc1cccc(Cl)c1	2	-13	-22	0	-23	26*	6
CC(=O)Nc1ccc(OCC(=O)N(CC(C)C)C2CCS(=O)(=O)C2)cc1 (stereo unspecified)	·	·	·	·	-15	·	·
N#Cc1cc2ccc(N3CCOCC3)cc2cc1C#N	0	-11	8	13	-23	23*	0
Clc1ccccc1CSc1ncccn1	-19	-2	-9	1	-3	2	·
CCOC(=O)c1cnc2c(-c3ccccc3)cnn2c1N	18	-20	-49	0	·	29*	0
COC(=O)C1=C(C)Nc2c(c(=O)n(C)c(=O)n2C)C1c1cccs1 (stereo unspecified)	0	-16	-7	11	34	19*	5
COc1ccc(C(=O)Nc2ccc(N3CCCC3)cc2)cc1	6	-12	6	3	9	32*	13
COCCCNC(=O)c1ccc(Cn2c(=O)c3ccccc3n(CC(=O)NCCc3ccc(OC)c(OC)c3)c2=O)cc1	·	·	·	·	1	·	·
O=C(NCc1ccc(F)cc1)Nc1cccc(Cl)c1	·	·	·	·	-28	·	·
CCOc1ccc(S(=O)(=O)Nc2ccccn2)c2ccccc12	-3	-11	4	2	-5	1	·
COC(=O)c1ccc2c(=O)n(CCCCCC(=O)NC(C)C)c(=O)[nH]c2c1	·	·	·	·	14	·	·
COc1ccc(C(=O)/C=C/c2ccc(N3CCCCC3)c([N+](=O)[O-])c2)cc1	·	·	·	·	-9	·	·
CC1CN(C(=S)NC(=O)C2CCCCC2)CC(C)O1 (stereo unspecified)	·	·	·	·	-7	·	·
Nc1ncnc2nc(SCc3ccccc3)[nH]c12	10	18	-15	8	10	38*	13
COc1ccc(CN(C(=S)Nc2ccccc2)C2CC(=O)N(c3ccc(Cl)cc3)C2=O)cc1 (stereo unspecified)	-38	-1	0	5	-3	87*	1
C#CC(=O)N(c1ccc(OC)cc1OC)C(C(=O)NC1CCCC1)c1cccs1 (stereo unspecified)	·	·	·	·	31	·	·
Oc1ccc(N=Cc2ccc(-c3cccs3)s2)cc1	22	10	8	0	·	43*	2
CS(=O)(=O)N1CCN(c2ccccc2NC(=O)c2ccc(Br)o2)CC1	-4	1	8	8	7	21*	3
Cc1ccc(-c2c3c(nc4sc(C(N)=O)c(N)c24)CCC3)cc1	0	-8	15	4	6	22*	5
O=C(NCc1ccccc1)Nc1cccn(Cc2cccc(F)c2)c1=O	·	·	·	·	19	·	·
O=C(OCCN=C1NS(=O)(=O)c2ccccc21)c1ccccc1	-22	-5	·	2	15	1	·
SMILES	PLK1 PBD inh	PLK1 kinase inh	cytoskel mod	Rev-RRE block	E-sel TNF inh	FAK inh	FAK inh conf
c1cncc(-c2nc(NCc3ccco3)c3ccccc3n2)c1	-13	4	-1	8	-20	19*	9
CC1=Nc2ccccc2/C1=C/c1nc(-c2ccc(C)s2)oc1O	·	·	·	·	8	·	·
O=c1cc(-c2ccc(C3CCCCC3)cc2)[nH][nH]1	·	·	·	·	30	·	·
O=c1[nH]c2ccccc2n1CCCSc1cnc2ccccc2n1	1	-7	17	12	12	42*	14
Cc1nnc(SCC2=C(C(=O)O)N3C(=O)C(NC(=O)C(C)n4nc(C(F)(F)F)cc4C)C3SC2)s1 (stereo unspecified)	·	·	·	·	-20	·	·
Nc1nc(-c2ccco2)c(-c2ccco2)s1	-3	-7	-24	13	14	8	·
O=C1C(Nc2cccc(O)c2)=C(N2CCCCC2)C(=O)c2ccccc21	-14	-8	-6	16	-24	27*	4
O=C(O)C1CC=CCC1C(=O)NNc1ccccc1 (stereo unspecified)	·	·	·	·	-47	·	·
O=C(OCCN=C1NS(=O)(=O)c2ccccc21)c1cccnc1	10	-9	0	1	-4	51*	28*
CCN(CC)CCN(Cc1cc2cc3c(cc2[nH]c1=O)OCCO3)C(=O)NC1CCCCC1	-24	-1	-10	11	-5	-3	·
O=S(=O)(c1ccc(Oc2ccc(-c3nnco3)cc2)nc1)N1CCC(Cc2ccccc2)CC1	4	-2	-8	-7	-6	19*	8
COc1ccc(-c2[nH]ncc2/C=N\NS(=O)(=O)c2ccccc2)cc1OC	17	-11	17	5	-39	22*	15
CC(C)(C)C(=O)NC(=C(Cl)Cl)P(=O)(O)O	5	-6	11	8	·	66*	52*
O=C1C(Nc2ccccc2)=C(N2CCCCC2)C(=O)c2ccccc21	-8	-17	9	6	-50	23*	4
O=C(/C=C/c1ccc(O)cc1)c1ccc(NC2=C(N3CCCCC3)C(=O)c3ccccc3C2=O)cc1	16	-9	-16	5	-26	30*	2
Clc1ccc(OCc2nn3c(-c4ccco4)nnc3s2)c(Cl)c1	-4	-23	-18	4	7	39*	18
Cc1ccc(CN2CCN(Cc3ccccc3C(F)(F)F)CC2)cc1	-34	0	14	11	10	1	·
O=C(Cn1c(=O)sc2ccccc21)Nc1ccc(O)cc1	·	·	·	·	0	·	·
Cc1nn2c(c1-c1ccccc1)NC1=C(C(=O)CCC1)C2c1ccccc1 (stereo unspecified)	-15	-15	30	6	20	25*	22*
CN(C)c1ccc(/C=C(/NC(=O)c2ccccc2)C(=O)N/N=C/c2ccc([N+](=O)[O-])c(O)c2)cc1	-13	-9	15	5	·	20*	5
O=C(Nc1ccc(-n2nncc2-c2ccco2)cc1)c1cc2ccccc2oc1=O	-9	-4	·	-17	-2	82*	78*
Cc1c(N2C(=O)c3ccc4c5c(ccc(c35)C2=O)CC4)c(=O)n(-c2ccccc2)n1C	-13	-10	4	-28	-13	70*	41*
COc1cccc(C(=O)Nc2sc3c(c2C#N)CCN(C(C)=O)C3)c1	·	·	·	·	18	·	·
CC(Sc1nc(NCc2ccccc2)nc(N(C)C)n1)C(=O)Nc1ccccc1 (stereo unspecified)	-24	-4	11	7	-15	22*	10

Compound activity (PubChem BioAssay)
